Experimental findings from ChEMBL document CHEMBL3351630, “ent-Kaurane diterpenes from the stem bark of Annona vepretorum (Annonaceae) and cytotoxic evaluation” (Bioorg Med Chem Lett, 2014) are described below.

Test [1] in a line: Cytotoxicity against mouse B16F10 cells after 72 hrs by alamar blue assay. Format: functional, cell-based. The following applies: B16-F10, 72 h. An outline of the steps:
(§1)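 Tumour lines grown in RPMI-1640 with 10% FBS, 2 mM L-glutamine, gentamycin, at 37°C/5% CO2, mycoplasma-free, used in exponential growth. Alamar blue added 4 h before end, absorbance 570/600 nm. IC50 by nonlinear regression, three independent experiments in duplicate.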

The test system of test [2] is K562. Nature of the test: Cytotoxicity against human K562 cells after 72 hrs by alamar blue assay. Format: functional, cell-based. The following applies: K562, 72 h. An outline of the steps: as §1
Test [3] in a line: Cytotoxicity against human HL60 cells after 72 hrs by alamar blue assay. Format: functional, cell-based. The following applies: HL-60, 72 h. The method, boiled down:
as §1

The test system of another test is HepG2. Nature of the test: Cytotoxicity against human HepG2 cells after 72 hrs by alamar blue assay. Format: functional, cell-based. To be noted: HepG2, 72 h. The method, boiled down:
as §1

In another test the test system is PBMC. Nature of the test: Cytotoxicity against concanavalin-A stimulated human PBMC after 72 hrs by alamar blue assay. In kind it is cell-based. The method, boiled down: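 ConA 10 µg/mL added at culture start; compounds (0.39–25 µg/mL, DMSO) added after 24 h, 72 h incubation. Alamar blue added 24 h before end, absorbance 570/600 nm. IC50 by nonlinear regression, three independent experiments in duplicate.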

Test [4] concerns K562. The test is described as follows: Selectivity index, ratio of IC50 for concanavalin-A stimulated human PBMCs to IC50 for human K562 cells. The method, boiled down:
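SI calculated as IC50 in ConA-stimulated PBMC divided by IC50 in K562, both from 72 h alamar blue assays.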

`C=C1C[C@@]23CC[C@H]4[C@@](C)(CC[C@@H](O)[C@@]4(C)C(=O)O)[C@@H]2CC[C@H]1C3`: the IC50 is over 78.6 µM in test [1]; 63.5 µM with K562 [2]; 76.1 µM in test [3]; over 78.6 µM in the test with HepG2; over 78.6 µM with PBMC.

Take `C=C1C[C@@]23CC[C@@H]4[C@](C)(CO)[C@H](O)CC[C@@]4(C)[C@@H]2CC[C@H]1C3`: the IC50 in test [1] came out at 82.2 µM; in the test with K562 [2], 82.2 µM; in test [3], 82.2 µM; with HepG2, 82.2 µM; in the test on PBMC it was 29.4 µM.

With `C=C1C[C@@]23CC[C@H]4[C@@](C)(CCC[C@@]4(C)C(=O)O)[C@@H]2CC[C@@H]1C3` [KAURENOIC ACID], the IC50 stood at 54.8 µM in test [1]; 72.5 µM in the test on K562 [2]; 44.1 µM in test [3]; 50.7 µM in the test with HepG2; 80.8 µM in the test on PBMC.

On to `C=C1C[C@@]23CC[C@@H]4[C@](C)(C=O)[C@H](O)CC[C@@]4(C)[C@@H]2CC[C@H]1C3`, for which the IC50 in test [1] was 69.5 µM; with K562 [2], 8.24 µM; in test [3], 32.8 µM; in the test with HepG2, 51.3 µM; in the test on PBMC it was 23.8 µM. Further, in the test on K562 [4], the “Ratio IC50” value turned out to be 2.9.

For `C=C1C[C@@]23CC[C@@H]4C(C)(C)[C@H](OC(C)=O)CC[C@@]4(C)[C@@H]2CC[C@H]1C3`, the IC50 (in test [1]; in the test with K562 [2]; in test [3]; with HepG2; in the test on PBMC) was over 75.7 µM each time.

As for `COc1cccc2c1C(=O)c1c(O)c3c(c(O)c1C2=O)C[C@@](O)(C(=O)CO)C[C@@H]3O[C@H]1C[C@H](N)[C@H](O)[C@H](C)O1` [DOXORUBICIN], the IC50 in test [1] stood at 4.23 µM; with K562 [2], 1.25 µM; in test [3], 1.53 µM; in the test with HepG2 it was 0.42 µM; with PBMC, 9.36 µM. The “Ratio IC50” value with K562 [4] stood at 7.5.

`C=C1C[C@@]23CC[C@@H]4C(C)(C)[C@H](O)CC[C@@]4(C)[C@@H]2CC[C@H]1C3`: the IC50 in test [1] is 66.3 µM; with K562 [2], 10.2 µM; in test [3], 34.2 µM; in the test on HepG2, 67.2 µM; with PBMC, 22.5 µM.
